Assay results taken from ChEMBL document CHEMBL3044585, “Potent in vivo antifungal activity against powdery mildews of pregnane glycosides from the roots of Cynanchum wilfordii” (J Agric Food Chem, 2011).
In brackets after ≈: the same amount, converted by molar mass.

Legend:
Blumeria hordei [1] = assay: Antifungal activity against Blumeria graminis f. sp. hordei assessed as control of barley powdery mildew treated 1 day before inoculation; type: functional, organism-based
Summary of the method: (§1)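 One-day protective test on barley against powdery mildew: plants treated 1 day before inoculation, with Tween 20 solution alone as the untreated reference. Pots in randomized complete block design, three replicates per treatment, experiment run twice. Infected leaf area (%) scored; % control = 100[(A − B)/A], A = infection on Tween 20-sprayed leaves, B = infection on treated leaves; reported ± standard deviation.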

Blumeria hordei [2] = assay: Antifungal activity against Blumeria graminis f. sp. hordei assessed as control of barley powdery mildew at 16 ug/mL treated 1 day before inoculation; type: functional
Summary of the method: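 Barley plants in pots treated with sample in Tween 20 solution and inoculated 1 day later (protective assay). Randomized complete block design, three replicates per treatment, experiment run twice. Infected leaf area (%) scored. % control = 100[(A−B)/A], where A is the infection area on leaves sprayed with Tween 20 solution alone; reported ± standard deviation.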

Blumeria hordei [3] = assay: Antifungal activity against Blumeria graminis f. sp. hordei assessed as control of barley powdery mildew at 63 ug/mL treated 1 day before inoculation; type: functional; summary of the method: as §1
Podosphaera macularis [4] = assay: Antifungal activity against Sphaerotheca humuli assessed as diseased fruits in strawberry powdery mildew at 4000 fold dilution (reference value: 62.2%); type: functional
Summary of the method: (§2)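 Commercial greenhouse trial on strawberry cv. Janghee. Plots were 4 m long, with data taken from the middle 3 m. Sprays applied by hand-held sprayer until runoff, three times at 1-week intervals. Before each spray, ripe fruits were harvested and total and diseased fruits counted. Percentage of diseased fruits given as the mean of three replicates; disease-control percentage calculated relative to untreated control.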

Podosphaera macularis [5] = assay: Antifungal activity against Sphaerotheca humuli assessed as control of strawberry powdery mildew at 4000 fold dilution; type: functional; summary of the method: as §2
[6] = Blumeria hordei, read-out: IC50

## NC(=O)OC[C@H](O)[C@@H](O)[C@H](N)C(=O)N[C@H](C(=O)O)[C@H]1O[C@@H](n2cc(CO)c(=O)[nH]c2=O)[C@H](O)[C@@H]1O [POLYOXIN B]
Blumeria hordei [1]; [6]
  IC50: 71.4 µg/mL (≈ 141 µM)

## Cc1cc(O)c2c(c1)C(=O)c1cccc(O)c1C2=O [CHRYSOPHANOL]
Blumeria hordei [1]; [6]
  IC50: 4.7 µg/mL (≈ 18.5 µM)

## CO[C@H]1C[C@H](O[C@H]2[C@@H](OC)C[C@H](O[C@H]3CC[C@@]4(C)C(=CC[C@]5(O)[C@@H]4C[C@@H](OC(=O)/C=C(\C)C(C)C)[C@@]4(C)[C@]5(O)CC[C@]4(O)C(C)=O)C3)O[C@@H]2C)O[C@@H](C)[C@H]1O[C@H]1C[C@H](OC)[C@H](O[C@H]2C[C@@H](OC)[C@@H](O)[C@H](C)O2)[C@@H](C)O1 [WILFOSIDE C1N]
Blumeria hordei [2]
  Activity: 95%
Blumeria hordei [1]; [6]
  IC50: 3.24 µg/mL (≈ 3.04 µM)
Blumeria hordei [3]
  Activity: >77%

## CO[C@H]1C[C@H](O[C@H]2[C@@H](OC)C[C@H](O[C@H]3CC[C@@]4(C)C(=CC[C@]5(O)[C@@H]4C[C@@H](OC(=O)/C=C/c4ccccc4)[C@@]4(C)[C@]5(O)CC[C@]4(O)C(C)=O)C3)O[C@@H]2C)O[C@@H](C)[C@H]1O[C@H]1C[C@H](OC)[C@H](O[C@H]2C[C@@H](OC)[C@@H](O[C@@H]3O[C@H](CO)[C@@H](O[C@@H]4O[C@H](CO)[C@@H](O)[C@H](O)[C@H]4O)[C@H](O)[C@H]3O)[C@H](C)O2)[C@@H](C)O1 [WILFOSIDE K1GG]
Blumeria hordei [1]
  IC50: Not Active

## CCCOC/C(=N\c1ccc(Cl)cc1C(F)(F)F)n1ccnc1 [TRIFLUMIZOLE]
Podosphaera macularis [4]
  Activity: 7.2%
Podosphaera macularis [5]
  Activity: 89%

## CO[C@H]1C[C@H](O[C@H]2[C@@H](OC)C[C@H](O[C@H]3CC[C@@]4(C)C(=CC[C@]5(O)[C@@H]4C[C@@H](OC(=O)/C=C(\C)C(C)C)[C@@]4(C)[C@]5(O)CC[C@]4(O)C(C)=O)C3)O[C@@H]2C)O[C@@H](C)[C@H]1O[C@H]1C[C@H](OC)[C@H](O[C@H]2C[C@@H](OC)[C@@H](O[C@@H]3O[C@H](CO)[C@@H](O)[C@H](O)[C@H]3O)[C@H](C)O2)[C@@H](C)O1 [WILFOSIDE C1G]
Blumeria hordei [2]
  Activity: 78%
Blumeria hordei [1]; [6]
  IC50: 12.9 µg/mL (≈ 10.5 µM)
Blumeria hordei [3]
  Activity: >77%

## CO[C@H]1C[C@H](O[C@H]2[C@@H](OC)C[C@H](O[C@H]3CC[C@@]4(C)C(=CC[C@]5(O)[C@@H]4C[C@@H](OC(=O)/C=C/c4ccccc4)[C@@]4(C)[C@]5(O)CC[C@]4(O)C(C)=O)C3)O[C@@H]2C)O[C@@H](C)[C@H]1O[C@H]1C[C@H](OC)[C@H](O[C@H]2C[C@@H](OC)[C@@H](O)[C@H](C)O2)[C@@H](C)O1 [WILFOSIDE K1N]
Blumeria hordei [1]
  IC50: Not Active

## CO[C@H]1C[C@H](O[C@H]2[C@@H](OC)C[C@H](O[C@H]3CC[C@@]4(C)C(=CC[C@]5(O)[C@@H]4C[C@@H](OC(=O)/C=C(\C)C(C)C)[C@@]4(C)[C@]5(O)CC[C@]4(O)C(C)=O)C3)O[C@@H]2C)O[C@@H](C)[C@H]1O[C@H]1C[C@H](OC)[C@H](O[C@H]2C[C@@H](OC)[C@@H](O[C@@H]3O[C@H](CO)[C@@H](O[C@@H]4O[C@H](CO)[C@@H](O)[C@H](O)[C@H]4O)[C@H](O)[C@H]3O)[C@H](C)O2)[C@@H](C)O1 [WILFOSIDE C1GG]
Blumeria hordei [1]; [6]
  IC50: 28.3 µg/mL (≈ 20.4 µM)
Blumeria hordei [3]
  Activity: >77%

## CC(=O)c1c(C)cc2cccc(O)c2c1O [NEPODIN]
Blumeria hordei [1]; [6]
  IC50: 20 µg/mL (≈ 92.5 µM)
